This is a sample that favours compounds with a hit; in the whole collection about 1.4% have one here.
PKA-R1A activ = PKA-R1A complex activation. PKA-R1A dissociation, Cy5-IP20 fluorescence polarization; scaled: DMSO 0%, 113 µM cGMP 100%. activation, % at 11.4 µM. actives 0.083% (n = 340,000). AID 504707;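 active means percent activation above the mean of all tested compounds plus 3 SD, cut at about 19% in these data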;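 further: higher means more PKAc released from R1A so a rise in polarization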
PKA-R2B act = PKA-R2B complex activation | P22694+P31323 | activation, % at 11.4 µM | PKA-R2B holoenzyme dissociation, Cy5-IP20 fluorescence polarization; R2B truncated from residue 108, S112A mutant; 0% DMSO only, 100% 113 µM cGMP | actives 0.079% (n = 340,000) | AID 504700;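 active means activation above a cutoff set at the mean over all compounds plus 3 SD, cut at about 18% in these data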;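 further: higher means more holoenzyme dissociation and a rise in polarization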
Target sequence (P31323 whole entry, looked up, other chains not shown, the tested form may be a part): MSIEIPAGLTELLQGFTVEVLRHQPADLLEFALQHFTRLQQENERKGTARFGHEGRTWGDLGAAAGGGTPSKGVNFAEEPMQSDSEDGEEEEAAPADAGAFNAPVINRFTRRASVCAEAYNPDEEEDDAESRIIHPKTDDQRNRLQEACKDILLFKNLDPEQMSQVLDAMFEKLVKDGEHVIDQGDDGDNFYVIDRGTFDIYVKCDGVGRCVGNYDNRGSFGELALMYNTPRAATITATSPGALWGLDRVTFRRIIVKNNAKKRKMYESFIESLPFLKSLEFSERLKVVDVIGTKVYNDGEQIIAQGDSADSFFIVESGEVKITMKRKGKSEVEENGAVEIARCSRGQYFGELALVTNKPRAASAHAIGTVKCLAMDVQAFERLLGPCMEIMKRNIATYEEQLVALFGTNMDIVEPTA
SR-BI HDL uptake = inhibitors of mouse SR-BI mediated HDL lipid uptake. inhibition, % at 12.5 µM. ldlA[mSR-BI] CHO cells, DiI-HDL uptake fluorescence, 3 h. actives 0.96% (n = 320,000);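 active means mean replicate inhibition of at least 70% and a set share of replicates each scoring 70 or more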;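 further: 0% = median of neutral control wells and 100% = median of positive control wells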
Vif inh = blocks HIV Vif function; HEK293T cells, Vif self-association by quenched fluorescence, imaging, 24 h; inhibition, % at 7.49 µM; actives 0.35% (n = 340,000); AID 602346; in the data active means inhibition above about 50%, passing the limit was not always enough
SR-BI uptake up = SR-BI HDL lipid transfer activation. AID 504775. CHO ldlA[mSR-BI] cells, DiI-HDL uptake fluorescence, 3 h; 100 = double the neutral-control signal. activation, % at 12.5 µM. actives 0.096% (n = 320,000);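 active means mean replicate activation of at least 60% and every replicate at or above 60%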;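 further: 0% = median plate neutral-control signal and 100% = twice that signal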
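Assay system: CHO ldlA[mSR-BI] cells, LDL receptor-null, SR-BI overexpressing; medium: Ham's F12 with 0.5% BSA, HEPES 25 mM, pH 7.4; also added: DiI-HDL 10 µg/mL; timing: 3 h uptake period with compound, 37 °C; signal: DiI fluorescence, bottom read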
* marks the source's active call; other numbers are inactive results; i = inactive; . = no result given.

SMILES | PKA-R1A activ | PKA-R2B act | SR-BI HDL uptake | Vif inh | SR-BI uptake up
COc1cc(/C=C2\C(=N)N3N=C(S(C)(=O)=O)SC3=NC2=O)ccc1OCCOc1ccc(C)cc1 | 2 | -4 | -3 | -10 | 3
C/C(=N\NC(N)=S)C1(C)CCCCC1 | -6 | -5 | 78* | 22 | -78
O=C1CCC(C(=O)O)N1 (centres undefined) | -1 | -12 | -14 | -3 | 14
CCCCn1c(N)c(-c2nc3ccccc3s2)c2c([N+](=O)[O-])nn(CC)c(=O)c21 | 2 | 2 | 67 | 10 | -67
CC[C@@H](NCCCn1ccc(NC(=O)OCc2ccccc2)nc1=O)c1ccccc1 | 3 | -3 | . | 9 | .
O=C(CCN1C(=O)[C@@H]2Cc3ccccc3CN2C1=O)NCc1ccc(Cl)cc1 | 1 | 9 | 2 | -4 | -2
CC(=O)c1cccc(N=Nc2c(-c3ccccc3)[nH]n(-c3ccccc3)c2=O)c1 | 6 | 4 | 100* | -2 | -100
O=C(NCc1ccc(OC(F)(F)F)cc1)c1cccc2c1C(=O)c1ccc(N3CCCCC3)cc1S2(=O)=O | -3 | 6 | -7 | 55* | 7
CCCCC(=O)Nc1nc(C)c(-c2csc(Nc3cc(Cl)ccc3OC)n2)s1 | -5 | 1 | 88* | -2 | -88
O=C(Cc1sc(Nc2ccccc2)nc1-c1ccccc1)NCc1ccccc1 | -1 | -2 | -2 | 98* | 2
COc1ccc(NC(=O)CN(C)S(=O)(=O)c2ccc(Cl)cc2)cn1 | 6 | 1 | 11 | 4 | -11
Cn1c(CNC(=O)c2ccco2)nnc1SCC(=O)c1ccc(F)cc1 | -1 | -4 | -32 | 0 | 32
CC(C)N(Cc1cc2ccccc2[nH]c1=O)C(=O)c1ccco1 | -3 | 1 | -5 | -3 | 5
CCNC(=O)C1(C)CCCN1C(=O)c1cc(C)on1 (centres undefined) | . | . | . | -8 | .
O=C(N/N=C/c1cc([N+](=O)[O-])ccc1O)C1CCCCC1 | -4 | -2 | 87* | -1 | -87
COc1ccc(NC(=O)c2cc(-c3ccccc3Cl)on2)cc1 | -2 | -9 | -21 | -11 | 21
COc1ccc(/C=N/NC(=O)c2ccc(Br)cc2)c(OC)c1 | 0 | -3 | 83* | -3 | -83
C[C@H](NC(=O)c1nc[nH]c1C(=O)N(C)CCO)c1ccccc1 | . | . | . | -3 | .
Oc1c(Cl)cc(Cl)cc1/C=N/NC(=S)NC1CC2C=CC1C2 (centres undefined) | -14 | -9 | 98* | -5 | -98
Cn1c(Cn2c(=O)sc3ccccc32)nnc1SCC(=O)NCCc1ccccc1 | 4 | -8 | 2 | 6 | -2
O=C(Nc1nc2c(Cl)cccc2s1)C1CC1 | -2 | 9 | -28 | -2 | 28
COc1cc(OC)cc(C(=O)Nc2nc(CC(=O)NCCc3ccccc3)cs2)c1 | -2 | 14 | 81* | -1 | -81
COCCNC(=O)c1onc(CSc2ccccc2)c1C(=O)NCCOC | 6 | 1 | 2 | -1 | -2
COc1ccc(/C=N/NC(=O)c2ccc(N(C)S(=O)(=O)c3ccccc3)cc2)c(OC)c1 | 3 | 3 | 64 | -13 | -64
c1ccc(CSc2nnc3ccc(-c4ccncc4)nn23)cc1 | 3 | -1 | . | 3 | .
SMILES | PKA-R1A activ | PKA-R2B act | SR-BI HDL uptake | Vif inh | SR-BI uptake up
COc1cccc(C2CC(c3ccc(Br)cc3)=NN2C(=O)c2ccncc2)c1OC (centres undefined) | -11 | -18 | 40 | -2 | -40
COC(=O)c1cc2c(n1S(=O)(=O)c1ccc(C)cc1)C(=O)C(=O)c1[nH]cc(C(=O)OCc3ccccc3)c1-2 | 1 | -1 | 88* | -10 | -88
O=C(Nc1nc2c(cc3c4c(cccc42)CC3)s1)c1ccccc1Cl | 6 | -2 | 76* | -1 | -76
Cc1ccc(OCCSc2ncnc3sc(C)c(C)c23)cc1C | -1 | 6 | i | 11 | 950*
O=C(c1ccc(Cl)cc1)N1CCC2CC1c1cc(-c3ccccc3)ccc12 (centres undefined) | 3 | 3 | 27 | . | -27
O=C(CCCCn1ccc(=O)[nH]c1=O)Nc1ccc(O)c(C(=O)O)c1 | -2 | 0 | -1 | 78* | 1
CCN(CC)c1ccc(/C=N/NC(=O)c2cccc(S(=O)(=O)Nc3ccccc3OC)c2)c(O)c1 | 1 | -5 | 132* | -4 | -132

Bioassay records deposited in PubChem by several laboratories.
